Calls of active or inactive are those of the source. The calls are words filed in the database; no cut-off is given here.
Legend:
[1] = target: T1, von Hippel-Lindau disease tumor suppressor/Cyclin-dependent kinase 7 (Homo sapiens) (UniProt P50613+P40337); test: PROTAC activity at CDK7/VHL in human Jurkat cells assessed as degradation of CDK7 in presence of 0.5 uM MG132 at 0.1 uM measured after 6 hrs incubation by immunoblot analysis; format: cell-based
How it was run: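 Jurkat cells pretreated 2 h with MG132, MLN-4924, YKL-5–167 or a VHL ligand, then given degrader for 6 h. CDK7 immunoblotted: RIPA lysis, SDS-PAGE, anti-CDK7 1:1000, IRDye secondaries.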

[2] = Tmax in male CD1 mouse at 3 mg/kg, IV measured upto 24 hrs by LC-MS/MS-39 analysis; format: ADME, organism-based; details: in vivo
How it was run: (§1)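 Three male CD1 mice given a single 3 mg/kg intravenous dose. Plasma prepared on ice by centrifugation (2000 g, 5 min, 4 °C) within 15 min, held at about −70 °C. Acetonitrile precipitation, then LC-MS/MS quantitation. Mean ± SD, n=3.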

[3] = target: T1, von Hippel-Lindau disease tumor suppressor/Cyclin-dependent kinase 7 (Homo sapiens); test: PROTAC activity at CDK7/VHL in human Jurkat cells assessed as degradation of MAT1 measured at 0.1 to 5 uM after 6 hrs incubation by Western blotting analysis; format: cell-based; details: dose 0.1-5 µM
How it was run: (§2)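 Jurkat and OVCAR3 cells treated 6 h across a concentration series. Blots probed for CDK7, MAT1 (1:1000) and Cyclin H (1:1000) overnight at 4 °C, with β-actin control and IRDye secondaries.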

[4] = target: T1, von Hippel-Lindau disease tumor suppressor/Cyclin-dependent kinase 7 (Homo sapiens); test: PROTAC activity at CDK7/VHL in human Jurkat cells assessed as degradation of CDK7 at 0.1 uM by immunoblot analysis; format: cell-based; details: time 0.5-24 hrs, TDE = time-dependent effect
How it was run: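 Jurkat time course at 0.1 μM, lysates taken at set time points from 0.5 up to 24 h. CDK7 immunoblotted after RIPA lysis, SDS-PAGE and near-infrared detection with β-actin loading control.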

[5] = target: T1, von Hippel-Lindau disease tumor suppressor/Cyclin-dependent kinase 7 (Homo sapiens); test: PROTAC activity at CDK7/VHL in human Jurkat cells assessed as degradation of Cyclin H measured at 0.1 to 5 uM after 6 hrs incubation by Western blotting analysis; format: cell-based; details: dose 0.1-5 µM; how it was run: as §2
[6] = target: von Hippel-Lindau disease tumor suppressor/Cyclin-dependent kinase 8 (Homo sapiens) (UniProt P49336+P40337); test: PROTAC activity at CDK8/VHL in human Jurkat cells assessed as degradation of CDK7 measured at 10 to 500 nM after 6 hrs incubation by Western blotting analysis; format: cell-based; details: dose 10-500 nM
[7] = target: T1, von Hippel-Lindau disease tumor suppressor/Cyclin-dependent kinase 7 (Homo sapiens); test: PROTAC activity at CDK7/VHL in human OVCAR-3 cells assessed as degradation of CDK7 at 0.1 to 5 uM measured after 6 hrs incubation by immunoblot analysis; format: cell-based; details: dose 0.1-5 µM
[8] = Cmax in male CD1 mouse at 10 mg/kg, IP measured upto 24 hrs by LC-MS/MS-39 analysis; format: ADME, organism-based; details: in vivo
How it was run: (§3)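 Male CD1 mice, n=3, one 10 mg/kg intraperitoneal dose. Blood sampled at 0, 0.25, 0.5, 1, 2, 4, 6, 8 and 24 h. Kept on wet ice and spun to plasma (2000 g, 5 min, 4 °C) within 15 min, stored at about −70 °C. Protein precipitation with acetonitrile, then LC-MS/MS. Values are mean ± SD of three mice.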

SU-DHL-5 = test: Antiproliferative activity against human SU-DHL-5 cells assessed as cell viability measured after 72 hrs by CellTiter-Glo assay; format: functional, cell-based; details: SU-DHL-5, 72 h
How it was run: (§4)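 Cells grown in RPMI 1640 with 10% heat-inactivated FBS and penicillin/streptomycin at 37 °C, 5% CO2, mycoplasma-negative. Seeded at 10^4/ml. Compounds dispensed digitally from 10 mM or 1 mM DMSO stocks, DMSO equalized, triplicate wells. After 72 h, CellTiter-Glo added for 10–15 min at room temperature and luminescence read.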

CDK7/Cyclin H/MNAT1 = CDK7/Cyclin H/MNAT1 (Homo sapiens, UniProt P50613); test: Inhibition of CDK7/CycH/MNAT1 (unknown origin) assessed as change in TR-FRET ratio using Cdk7/9tide as substrate and ATP by in vitro Adapta Eu kinase assay; format: protein-complex assay
How it was run: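 Adapta Eu kinase assay run at ThermoFisher on CDK7/Cyclin H/MNAT1 with ATP at Km.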

[9] = target: von Hippel-Lindau disease tumor suppressor/Cyclin-dependent kinase 9 (Homo sapiens) (UniProt P50750+P40337); test: PROTAC activity at CDK9/VHL in human Jurkat cells assessed as degradation of CDK7 measured at 10 to 500 nM after 6 hrs incubation by Western blotting analysis; format: cell-based; details: dose 10-500 nM
[10] = Observed clearance in male CD1 mouse at 3 mg/kg, IV measured upto 24 hrs by LC-MS/MS-39 analysis; format: ADME, organism-based; details: in vivo; how it was run: as §1
[11] = target: T1, von Hippel-Lindau disease tumor suppressor/Cyclin-dependent kinase 7 (Homo sapiens); test: PROTAC activity at CDK7/VHL in human Jurkat cells assessed as degradation of CDK7 at 1 uM measured after 16 hrs incubation by immunoblot analysis relative to control; format: cell-based
How it was run: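 Jurkat cells given VHL-recruiting compounds at 0.1 or 1 μM for 16 h. RIPA lysis, BCA normalization, 4–20% SDS-PAGE, nitrocellulose transfer. CDK7 (1:1000) and β-actin probed overnight at 4 °C, IRDye secondaries, Odyssey detection. Quantified against control, mean ± SEM from three independent biological replicates.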

[12] = target: T1, von Hippel-Lindau disease tumor suppressor/Cyclin-dependent kinase 7 (Homo sapiens); test: PROTAC activity at CDK7/VHL in human Jurkat cells assessed as degradation of CDK7 measured after 6 hrs incubation by immunoblot analysis; format: cell-based; details: dose 10-5000 nM
[13] = target: T1, von Hippel-Lindau disease tumor suppressor/Cyclin-dependent kinase 7 (Homo sapiens); test: PROTAC activity at CDK7/VHL in human A549 cells assessed as degradation of CDK7 measured at 0.1 to 5 uM measured after 6 hrs incubation by immunoblot analysis; format: cell-based; details: dose 0.1-5 µM
OVCAR-3 = test: Antiproliferative activity against human OVCAR-3 cells assessed as cell viability measured after 72 hrs by CellTiter-Glo assay; format: functional, cell-based; details: OVCAR-3, 72 h; how it was run: as §4
[14] = Observed clearance in male CD1 mouse at 10 mg/kg, IP measured upto 24 hrs by LC-MS/MS-39 analysis; format: ADME, organism-based; details: in vivo; how it was run: as §3
[15] = Half life in male CD1 mouse at 3 mg/kg, IV measured upto 24 hrs by LC-MS/MS-39 analysis; format: ADME, organism-based; details: in vivo; how it was run: as §1
[16] = target: Cyclin-dependent kinase 7 (Homo sapiens) (UniProt P50613); test: Induction of degradation of CDK7 in human […]-knockout Jurkat cells at 0.01 to 1 uM measured after 6 hrs incubation by immunoblot analysis; format: cell-based; details: dose 0.01-1 µM
How it was run: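 Parental and VHL-knockout Jurkat cells treated with degrader for 6 h, then CDK7 western blot (RIPA lysis, 4–20% SDS-PAGE, β-actin control, infrared detection).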

[17] = Tmax in male CD1 mouse at 10 mg/kg, IP measured upto 24 hrs by LC-MS/MS-39 analysis; format: ADME, organism-based; details: in vivo; how it was run: as §3
Jurkat = test: Potency index, ratio of YKL-5-167 IC50 to test compound IC50 for antiproliferative activity against human Jurkat cells assessed as cell viability measured after 72 hrs by CellTiter-Glo assay; format: functional
[18] = Half life in male CD1 mouse at 10 mg/kg, IP measured upto 24 hrs by LC-MS/MS-39 analysis; format: ADME, organism-based; details: in vivo; how it was run: as §3
[19] = target: von Hippel-Lindau disease tumor suppressor/Cyclin-dependent kinase 1 (Homo sapiens) (UniProt P06493+P40337); test: PROTAC activity at CDK1/VHL in human Jurkat cells assessed as degradation of CDK7 measured at 10 to 500 nM after 6 hrs incubation by Western blotting analysis; format: cell-based; details: dose 10-500 nM
Chain of von Hippel-Lindau disease tumor suppressor/Cyclin-dependent kinase 1 (Homo sapiens) (P06493 whole entry, looked up): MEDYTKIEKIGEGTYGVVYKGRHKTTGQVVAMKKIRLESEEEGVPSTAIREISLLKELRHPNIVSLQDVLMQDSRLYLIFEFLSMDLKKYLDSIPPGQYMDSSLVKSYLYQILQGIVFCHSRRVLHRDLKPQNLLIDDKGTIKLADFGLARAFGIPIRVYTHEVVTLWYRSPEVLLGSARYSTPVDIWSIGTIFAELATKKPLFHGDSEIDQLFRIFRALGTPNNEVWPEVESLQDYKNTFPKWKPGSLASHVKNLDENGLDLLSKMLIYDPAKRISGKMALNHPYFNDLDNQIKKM
Chain of von Hippel-Lindau disease tumor suppressor/Cyclin-dependent kinase 1 (Homo sapiens) (P40337 whole entry, looked up): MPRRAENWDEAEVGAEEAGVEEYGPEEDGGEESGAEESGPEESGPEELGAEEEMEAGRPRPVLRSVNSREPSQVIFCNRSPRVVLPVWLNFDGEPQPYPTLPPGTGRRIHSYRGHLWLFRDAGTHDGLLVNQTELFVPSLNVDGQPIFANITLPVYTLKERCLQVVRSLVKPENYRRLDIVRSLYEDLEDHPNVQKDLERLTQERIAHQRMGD

T1 sequence (P40337 whole entry, looked up): as above
T1 sequence (P50613 whole entry, looked up): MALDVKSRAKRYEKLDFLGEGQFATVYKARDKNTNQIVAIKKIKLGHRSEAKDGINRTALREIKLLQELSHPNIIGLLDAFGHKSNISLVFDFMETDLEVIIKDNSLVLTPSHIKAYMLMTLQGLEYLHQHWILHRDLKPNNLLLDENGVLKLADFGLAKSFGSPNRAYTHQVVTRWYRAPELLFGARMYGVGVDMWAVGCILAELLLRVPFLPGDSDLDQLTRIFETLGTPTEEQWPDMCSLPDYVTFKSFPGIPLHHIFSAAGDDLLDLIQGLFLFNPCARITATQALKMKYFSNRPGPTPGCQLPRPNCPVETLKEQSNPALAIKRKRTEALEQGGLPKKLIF
Chain of CDK7/Cyclin H/MNAT1 (P51946 whole entry): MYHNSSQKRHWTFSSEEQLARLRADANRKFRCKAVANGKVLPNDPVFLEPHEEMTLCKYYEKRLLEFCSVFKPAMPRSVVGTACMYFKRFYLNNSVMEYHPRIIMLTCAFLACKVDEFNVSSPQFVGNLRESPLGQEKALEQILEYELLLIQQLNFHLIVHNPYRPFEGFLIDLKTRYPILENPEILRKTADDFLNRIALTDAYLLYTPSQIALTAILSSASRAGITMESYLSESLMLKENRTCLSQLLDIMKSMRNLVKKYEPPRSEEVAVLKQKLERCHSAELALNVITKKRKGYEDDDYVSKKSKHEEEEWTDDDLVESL
Chain of CDK7/Cyclin H/MNAT1 (P50613 whole entry): as the sequence (P50613 whole entry, looked up) above
Chain of CDK7/Cyclin H/MNAT1 (P51948 whole entry, further chain): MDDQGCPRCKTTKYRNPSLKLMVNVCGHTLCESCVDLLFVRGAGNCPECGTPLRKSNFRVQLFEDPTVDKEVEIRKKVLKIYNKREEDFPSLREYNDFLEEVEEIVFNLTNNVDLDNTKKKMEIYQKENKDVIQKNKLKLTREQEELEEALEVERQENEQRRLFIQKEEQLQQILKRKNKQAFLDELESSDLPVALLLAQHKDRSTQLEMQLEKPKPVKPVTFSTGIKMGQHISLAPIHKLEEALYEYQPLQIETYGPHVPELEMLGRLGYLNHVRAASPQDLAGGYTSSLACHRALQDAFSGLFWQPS
Chain of Cyclin-dependent kinase 7 (Homo sapiens) (P50613 whole entry): as the sequence (P50613 whole entry, looked up) above
Chain of von Hippel-Lindau disease tumor suppressor/Cyclin-dependent kinase 9 (Homo sapiens) (P40337 whole entry, looked up): as the sequence (P40337 whole entry, looked up) above
Chain of von Hippel-Lindau disease tumor suppressor/Cyclin-dependent kinase 9 (Homo sapiens) (P50750 whole entry, looked up): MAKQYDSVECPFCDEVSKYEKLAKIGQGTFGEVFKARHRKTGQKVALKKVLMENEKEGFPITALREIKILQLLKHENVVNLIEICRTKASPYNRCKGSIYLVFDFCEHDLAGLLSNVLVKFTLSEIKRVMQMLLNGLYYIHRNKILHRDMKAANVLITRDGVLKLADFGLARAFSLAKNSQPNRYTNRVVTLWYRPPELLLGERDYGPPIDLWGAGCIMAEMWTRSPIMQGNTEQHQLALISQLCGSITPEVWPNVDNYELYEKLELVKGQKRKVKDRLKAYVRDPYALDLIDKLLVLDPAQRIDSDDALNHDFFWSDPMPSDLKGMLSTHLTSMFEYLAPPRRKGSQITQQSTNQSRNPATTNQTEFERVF
Chain of von Hippel-Lindau disease tumor suppressor/Cyclin-dependent kinase 8 (Homo sapiens) (P40337 whole entry, looked up): as the sequence (P40337 whole entry, looked up) above
Chain of von Hippel-Lindau disease tumor suppressor/Cyclin-dependent kinase 8 (Homo sapiens) (P49336 whole entry, looked up): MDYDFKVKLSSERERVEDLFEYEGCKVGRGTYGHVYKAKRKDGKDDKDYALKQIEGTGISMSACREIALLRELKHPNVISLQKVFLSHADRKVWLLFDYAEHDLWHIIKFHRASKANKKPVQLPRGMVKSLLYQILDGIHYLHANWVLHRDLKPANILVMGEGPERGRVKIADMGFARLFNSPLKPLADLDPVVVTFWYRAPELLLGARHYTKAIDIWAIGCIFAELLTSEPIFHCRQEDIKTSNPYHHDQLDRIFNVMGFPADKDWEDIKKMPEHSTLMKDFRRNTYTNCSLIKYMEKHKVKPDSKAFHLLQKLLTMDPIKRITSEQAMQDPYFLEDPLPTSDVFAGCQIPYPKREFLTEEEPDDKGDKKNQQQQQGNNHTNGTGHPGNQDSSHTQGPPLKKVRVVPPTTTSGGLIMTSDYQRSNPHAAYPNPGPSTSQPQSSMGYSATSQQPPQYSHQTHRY

In the case of `Cc1ncsc1-c1ccc([C@H](C)NC(=O)[C@@H]2C[C@@H](O)CN2C(=O)[C@@H](NC(=O)CCCC#Cc2ccc(C(=O)Nc3n[nH]c4c3CN(C(=O)N[C@H](CN(C)C)c3ccccc3)C4(C)C)cc2)C(C)(C)C)cc1`, the Activity [1] is reported as “inactive”, the Tmax [2] is reported as 4.98 min and the Activity [3] is reported as “Active”. For the same compound, the Activity [4] was “Tde”, the Activity [5] was “Active” and the Activity [6] was “inactive”. The Activity [7] was “Dose-Dependent Effect”, the Cmax [8] was 3.39 µM and the IC50 (SU-DHL-5) was 0.052 µM. The IC50 (CDK7/Cyclin H/MNAT1) was 0.0201 µM, the Activity [9] was “inactive” and the clearance [10] was 0.498 L/h/kg. The Activity [11] was 95%, the Efficacy [12] was “Dose-Dependent Effect” and the Activity [13] was “Dose-Dependent Effect”. It also gave an IC50 (OVCAR-3) of 0.78 µM, a CL/F [14] of 0.522 L/h/kg and a t1/2 [15] of 3.76 h. The Activity [16] was “inactive”, the Tmax [17] was 1 h and the Ratio (Jurkat) was 7. The t1/2 [18] was 2.82 h and the Activity [19] was “inactive”.

Source: ChEMBL document CHEMBL5608193, “Discovery of bivalent small molecule degraders of cyclin-dependent kinase 7 (CDK7)” (Eur J Med Chem, 2024)
